NR2F2 inh – inhibitors of human COUP-TFII (NR2F2); 0.7% of 370,000 active; HEK293T NGFI-A luciferase reporter, luminescence; P24468; inhibition, % at 8.6 µM; AID 686940;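 active = inhibition above a per-plate cutoff, mean inhibition of test wells between control levels plus 3 SD, cut at about 38% in these data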;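 note: cells cotransfected with COUP-TFII expression vector driving the NGFI-A reporter; 0% = median of COUP-TF2 test wells and 100% = reporter-only cells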
GalR3 antag – blocks the human galanin receptor 3; O60755; 0.44% of 360,000 active; AID 651719; HEK293 GalR3-CNG cAMP membrane potential fluorescence; galR3 body fused to GalR1 C-terminus; inhibition, % at 3 µM;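 active = inhibition above the screen-wide average plus 3 SD, cut at about 13% in these data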;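 note: forskolin and galanin both at EC90 stimulate the cells; cAMP rise reported by CNG channel membrane potential dye signal; 0% = forskolin plus galanin with DMSO and 100% = forskolin alone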
Target sequence (O60755 1-299 limits assumed): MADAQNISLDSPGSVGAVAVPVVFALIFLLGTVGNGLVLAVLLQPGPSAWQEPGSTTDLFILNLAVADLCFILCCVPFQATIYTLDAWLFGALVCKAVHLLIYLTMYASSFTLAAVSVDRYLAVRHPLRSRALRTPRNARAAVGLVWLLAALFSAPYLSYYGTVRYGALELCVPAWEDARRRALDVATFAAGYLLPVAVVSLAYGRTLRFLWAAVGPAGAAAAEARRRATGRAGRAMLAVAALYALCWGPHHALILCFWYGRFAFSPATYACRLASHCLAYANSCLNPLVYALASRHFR
NR2E3 ag-1 – activates human photoreceptor nuclear receptor NR2E3; Q9Y5X4; GST-NR2E3/biotin-RetCOR TR-FRET, 1536-well; inhibition of corepressor binding, % at 4.78 µM; 0.12% of 320,000 active; AID 2300;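 active = percent inhibition above the cutoff of mean plus 3 SD of all tested compounds, set per screening campaign, cut at about 20% in these data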;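 note: 0% = DMSO wells and 100% = biotin wells as full block of FRET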
Target sequence (Q9Y5X4 whole entry, looked up): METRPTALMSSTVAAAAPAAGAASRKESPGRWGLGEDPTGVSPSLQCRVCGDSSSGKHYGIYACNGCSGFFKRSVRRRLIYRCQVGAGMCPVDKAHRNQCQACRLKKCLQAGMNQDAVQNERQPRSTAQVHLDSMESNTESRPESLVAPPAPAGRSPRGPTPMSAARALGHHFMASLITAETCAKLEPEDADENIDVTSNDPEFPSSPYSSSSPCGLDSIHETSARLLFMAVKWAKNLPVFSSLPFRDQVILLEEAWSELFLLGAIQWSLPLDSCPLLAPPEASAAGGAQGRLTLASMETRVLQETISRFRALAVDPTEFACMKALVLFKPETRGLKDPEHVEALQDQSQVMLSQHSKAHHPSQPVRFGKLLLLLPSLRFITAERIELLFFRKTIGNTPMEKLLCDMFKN
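Test system – NR2E3–RetCOR corepressor complex · Quantity – NR2E3 fusion 1.35 nM · Buffer or medium – Tris pH 7.5 · Incubation – Compound–protein incubation for 5 h at 4 °C · Technique – TR-FRET, Eu(K)-anti-GST donor, streptavidin-D2 acceptor, ex 340, em 617/671 nm · Evaluation – percent inhibition of 671/617 nm emission ratio versus biotin and DMSO controls · Plate – 1536-well format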
NR2E3 ag-2 – activates human NR2E3 receptor; AID 602229; CHO-S Gal4-NCOR/VP16-NR2E3 two-hybrid, luciferase; inhibition of corepressor binding, % at 3.98 µM; Q9Y5X4; 0.35% of 360,000 active;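 active = inhibition above the mean of all tested compounds plus 3 SD, cut at about 70% in these data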;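 note: 0% = DMSO with NR2E3 transfected cells and 100% = cells lacking NR2E3 construct; higher means lower luciferase signal from less NR2E3 corepressor binding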
SMARCA2 act – activators of SMARCA2 function. MG213 cells, MMTV-luciferase reporter, dexamethasone, overnight. activation, % at 9.1 µM. 1% of 370,000 active; in the data active = activation above about 7.8%;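 note: 0% = vehicle wells and 100% = reference activator wells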
NR2E3 agonist cf – confirmation of human NR2E3 nuclear receptor agonists. shares compounds with NR2E3 ag-1. cell-free NR2E3 corepressor release, TR-FRET, 5 h. activation (reported as inhibition), % at 3.98 µM. 39% of 360 active; in the data active = activation above about 20%
PPARg-NCOR2 ctr – releases PPARgamma from NCOR2 in NR2E3 counter-screen; shares compounds with NR2E3 ag-1; TR-FRET PPARg-NCOR2 coregulator interaction, biochemical; inhibition, % at 3.98 µM; 45% of 360 active; AID 504787; in the data active = inhibition above about 20%;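 note: 0% = DMSO vehicle and 100% = wells without protein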
An asterisk follows results filed as active; / = no result given. Shown are actives, neighbours in structure and some others; about 2.2% of the full set was active somewhere.

SMILES | NR2F2 inh | GalR3 antag | NR2E3 ag-1 | NR2E3 ag-2 | SMARCA2 act | NR2E3 agonist cf | PPARg-NCOR2 ctr
Cc1ccc(N2CSC3=C(C#N)C(c4cccs4)CC(=O)N3C2)cc1 (centres undefined) | -7 | / | 24* | -30 | 3 | -6 | 9
CCCn1c(C)cs/c1=N\C(=S)Nc1ccccc1 | -4 | -3 | 26* | 1 | 0 | 17 | 14
Cc1ccccc1CS(=O)(=O)Cc1ccc(C(=O)Nc2ccccc2C)o1 | 9 | / | / | / | 1 | / | /
COc1ccc(-c2csc(C(C)(O)c3cccc(OC)c3)n2)cc1 (centres undefined) | 36 | -4 | / | 45 | -5 | / | /
CCCCNS(=O)(=O)/C=C/c1ccc(OC)cc1CNC(=O)OC(C)(C)C | 13 | / | / | / | -5 | / | /
O=C1[C@@H](C2CC2)[C@@H]2c3ccccc3C=NN2[C@@H]2c3ccccc3C=NN12 | -13 | / | / | / | -4 | / | /
CCOc1ccc(-n2nc3c(=S)[nH]nc(C)c3c2C)cc1 | 23 | -5 | 26* | 1 | -1 | 15 | 22*
COC(=O)CCCC[C@H]1SC[C@H]2NC(=O)N[C@]21O | / | / | 63* | / | / | 61* | 47*
CCOc1ccc2nc(SCC(=O)N(C)C3CCS(=O)(=O)C3)[nH]c2c1 (centres undefined) | -9 | -3 | -3 | -5 | -5 | / | /
CC1(C)Cc2c(c(-c3ccccc3)nc3sc4c(=O)[nH]c(=S)[nH]c4c23)CO1 | / | / | 20* | / | / | 19 | 11
CSc1nc(N)nc(SCC(=O)c2ccc(C)cc2)c1C#N | -11 | -5 | 47* | -21 | 3 | 8 | 10
Cc1cc(C2C(C#N)=C(N)SC(N)=C2C#N)c(C)s1 | / | / | 24* | 7 | / | 11 | 38*
CCc1c(C(=O)Nc2ccccc2)c(C)[nH]c(=S)c1C#N | -10 | -2 | 30* | -4 | 3 | 2 | -3
COc1cnc(-c2ccccn2)nc1Oc1ccccc1Cl | 7 | -5 | 1 | 0 | 3 | / | /
C=CCN1C(=O)[C@@H](CC(=O)N2CCSCC2)[C@]2(C(=O)OCC)CCCCC/C=C/12 | -16 | / | / | / | -2 | / | /
O=c1cc(OCc2ccccc2)cc[nH]1 | 10 | -2 | 50* | 12 | -1 | 40* | 15
CCC(CNc1cc(OC)cc2cccnc12)NC1CCCCC1 (centres undefined) | -21 | -9 | 21* | -10 | -9 | -4 | -6
Cc1ccc(SCCn2nc(C(=O)O)c3ccccc3c2=O)cc1 | 11 | 10 | -2 | -35 | 1 | / | /
Nc1ccc(N2CCCCC2)c2nonc12 | -7 | -4 | 43* | -43 | -1 | -16 | -14
FC(F)(F)c1cccc(Sc2cc(C(F)(F)F)nc(-c3ccccn3)n2)c1 | -10 | -3 | 0 | -3 | 4 | / | /
COC(=O)c1cc2c(-c3ccccc3)c(C)c3ccccn3c-2c1C(=O)OC | 22 | -4 | 28* | -35 | 0 | 30* | 29*
CC(=O)c1cccc(NC(=O)N2CCCCCC2)c1 | -10 | -1 | 0 | -16 | 2 | / | /
CN(c1ccc(Cl)cc1)c1cc(=O)n(C)c2ccccc12 | -27 | -1 | 21* | -20 | -6 | 3 | 5
COc1cccc(OCc2nc3ncc(Br)cc3[nH]2)c1 | -43 | 8 | 20* | -108 | 4 | 11 | 26*
CCOC(=O)Cn1c(=S)[nH]c2c(oc3ccc(Cl)cc32)c1=O | 4 | 4 | 25* | -17 | -1 | 46* | 41*
SMILES | NR2F2 inh | GalR3 antag | NR2E3 ag-1 | NR2E3 ag-2 | SMARCA2 act | NR2E3 agonist cf | PPARg-NCOR2 ctr
Cc1cc(C)nc(NC(=S)Nc2cccc(F)c2)c1 | -40 | 0 | 21* | -61 | -2 | -4 | 34*
CCOC(=O)[C@]12CCCC3=C1N(CCC3)C(=O)[C@@H](CC(=O)N1CCCCC1)C2 | -4 | / | / | / | -4 | / | /
CCOc1ccc(/C(O)=C2/C(=O)C(=O)N(CCOCCO)C2c2ccc(F)cc2)cc1 (centres undefined) | 0 | -2 | 20* | 13 | 0 | 14 | 7
COc1cccc2c(=S)c(CCC(C)=O)c(C)[nH]c12 | -7 | -2 | 21* | -2 | -3 | 6 | -2
Cc1nc2cc(C(=O)N3CCN(C(=O)C(Cl)Cl)CC3)ccc2n1C1CCCC1 | 4 | / | / | / | -5 | / | /
O=C(COc1cc(Cl)c(Cl)cc1Cl)Nc1cccc(O)c1 | -31 | -10 | -1 | -22 | 3 | / | /
CCCCCc1ccc(NC(=O)O[C@@H]2CC[C@@]34CCCN3C(=O)CCC[C@H]4C2)cc1 | 31 | / | / | / | / | / | /
O=C(CSc1nnc(-c2ccccn2)n1-c1ccccc1)Nc1ccc(OCc2ccccc2)cc1 | 23 | / | / | / | -8 | / | /
O[C@H](COc1cccc(C(F)(F)F)c1)CN1CCC(C(O)(c2ccccc2)c2ccccc2)CC1 | 2 | / | / | / | -1 | / | /
O=c1c2cc(O)c(O)cc2oc2cc(O)c(C3OC(CO)C(O)C(O)C3O)c(O)c12 (centres undefined) | -5 | -4 | 29* | -21 | 1 | 20* | -5
O=C(C1=C(O)C(=O)N(CCN2CCOCC2)C1c1ccc(Cl)cc1)c1cc2ccccc2o1 (centres undefined) | -1 | -2 | 20* | -17 | 1 | 26* | 23*
Nc1c(C(=O)NCCc2ccccc2)sc2nc(N3CCOCC3)c3c(c12)CCCC3 | -15 | -2 | 27* | 0 | 0 | 3 | 3
COC(=O)[C@]12C[C@H](CC(=O)N3CCN(C(=O)C4CC4)CC3)C(=O)N(CCC3=CCCCC3)C1=C[C@H](C1CCCC1)O[C@@H]2C | 0 | / | / | / | -3 | / | /
COc1ccccc1C1C(C(=O)c2cc3ccccc3o2)=C(O)C(=O)N1c1cc(C)on1 (centres undefined) | -2 | 2 | 22* | -5 | -1 | 20* | 19
CN(CCc1ccccc1)C(=O)c1ccc(NC(=O)Cc2ccc(NC(=O)C3CCCN(C(=O)C4CCC4)C3)cc2)cc1 (centres undefined) | 27 | -7 | / | -8 | -5 | / | /
COC(=O)[C@]12C[C@H](CC(=O)N3CCCC3)C(=O)N(Cc3ccco3)C1=C[C@H](COCc1ccccc1)O[C@@H]2C | 5 | / | / | / | -3 | / | /
O=S1(=O)c2ccc(N3CCCC3)cc2Oc2ccccc2CN1Cc1cn(Cc2cccc(C(F)(F)F)c2)nn1 | 8 | / | / | / | -2 | / | /
O=C1c2cccc3c([N+](=O)[O-])c(O)cc(c23)C(=O)N1Nc1ccccc1 | 16 | -5 | 0 | -26 | 2 | / | /
CCCCC(=O)Nc1ncc(Br)s1 | / | / | 32* | 16 | / | -2 | -4
O=S(=O)(NCc1cccs1)c1cccc(S(=O)(=O)N2CCCCC2)c1 | 0 | -2 | 34* | -11 | -3 | -6 | -6
Cc1ccccc1CN1CCCCC(NC(=O)c2cccc(F)c2)C1=O (centres undefined) | 5 | / | / | / | -3 | / | /
